In series [1] the target is T1, Metabotropic glutamate receptor 1 (Homo sapiens, UniProt Q13255). In words: Positive allosteric modulatory activity at human mGlu1 receptor expressed in wild type T-Rex293 cells assessed as increase in glutamate-induced calcium mobilization pre-incubated for 2.5 mins before glutamate stimulation for 1 min relative to glutamate alone. It is filed as functional, cell-based. In short, it runs like this:
(§1)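 Tetracycline-inducible human mGlu1 WT T-REx-293 cells were induced overnight with 50 ng/mL tetracycline in dialyzed-FBS medium. Cells were loaded with 1.15 μM Fluo-4 AM in HBSS/20 mM HEPES/2.5 mM probenecid for 45 min at 37 °C. Compounds (half-log series in DMSO) were added for 2.5 min, then an EC20 of glutamate for 1 min. Calcium flux was read on Flexstation; ECmax glutamate served as reference. n=3 in triplicate.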
For orientation: A change in cytosolic calcium serves as a functional read-out for many receptors and channels.
Target sequence in this assay (Q13255 19-1194 limits assumed): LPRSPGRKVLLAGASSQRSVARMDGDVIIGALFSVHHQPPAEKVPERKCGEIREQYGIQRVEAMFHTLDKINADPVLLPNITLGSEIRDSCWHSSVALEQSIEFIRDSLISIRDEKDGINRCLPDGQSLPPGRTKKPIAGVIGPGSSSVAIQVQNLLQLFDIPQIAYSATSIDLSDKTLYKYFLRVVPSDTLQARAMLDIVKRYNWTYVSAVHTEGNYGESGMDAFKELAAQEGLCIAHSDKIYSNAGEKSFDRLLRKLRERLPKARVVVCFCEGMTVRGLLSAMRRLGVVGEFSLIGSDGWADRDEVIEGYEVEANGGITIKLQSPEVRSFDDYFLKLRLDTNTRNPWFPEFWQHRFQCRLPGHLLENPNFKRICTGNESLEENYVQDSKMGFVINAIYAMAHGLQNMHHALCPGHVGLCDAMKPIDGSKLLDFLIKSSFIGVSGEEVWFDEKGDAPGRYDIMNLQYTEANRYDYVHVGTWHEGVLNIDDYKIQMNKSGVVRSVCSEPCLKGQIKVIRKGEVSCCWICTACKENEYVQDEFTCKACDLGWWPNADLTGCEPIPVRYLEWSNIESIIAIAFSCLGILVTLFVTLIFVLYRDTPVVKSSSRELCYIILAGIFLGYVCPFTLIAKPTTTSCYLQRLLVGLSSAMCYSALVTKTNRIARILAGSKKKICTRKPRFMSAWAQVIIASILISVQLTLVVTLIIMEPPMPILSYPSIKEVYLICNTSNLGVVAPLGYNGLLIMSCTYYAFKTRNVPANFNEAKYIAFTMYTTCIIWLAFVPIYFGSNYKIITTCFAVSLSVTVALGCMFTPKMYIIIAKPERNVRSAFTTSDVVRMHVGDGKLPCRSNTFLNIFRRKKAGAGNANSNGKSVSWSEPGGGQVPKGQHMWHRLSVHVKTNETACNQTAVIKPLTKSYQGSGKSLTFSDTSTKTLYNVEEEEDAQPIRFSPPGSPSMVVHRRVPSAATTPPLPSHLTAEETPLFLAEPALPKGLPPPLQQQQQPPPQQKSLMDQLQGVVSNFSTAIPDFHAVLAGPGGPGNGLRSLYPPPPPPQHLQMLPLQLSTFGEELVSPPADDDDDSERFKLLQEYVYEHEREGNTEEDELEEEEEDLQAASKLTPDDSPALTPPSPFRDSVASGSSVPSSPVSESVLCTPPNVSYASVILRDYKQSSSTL

Series [2] concerns the target T1, Metabotropic glutamate receptor 1. In words: Positive allosteric modulatory activity at human mGlu1 receptor expressed in wild type T-Rex293 cells assessed as increase in glutamate-induced calcium mobilization pre-incubated for 2.5 mins before glutamate stimulation for 1 min. It counts as functional, cell-based. In short, it runs like this:
as §1
Target sequence in this assay (Q13255 whole entry): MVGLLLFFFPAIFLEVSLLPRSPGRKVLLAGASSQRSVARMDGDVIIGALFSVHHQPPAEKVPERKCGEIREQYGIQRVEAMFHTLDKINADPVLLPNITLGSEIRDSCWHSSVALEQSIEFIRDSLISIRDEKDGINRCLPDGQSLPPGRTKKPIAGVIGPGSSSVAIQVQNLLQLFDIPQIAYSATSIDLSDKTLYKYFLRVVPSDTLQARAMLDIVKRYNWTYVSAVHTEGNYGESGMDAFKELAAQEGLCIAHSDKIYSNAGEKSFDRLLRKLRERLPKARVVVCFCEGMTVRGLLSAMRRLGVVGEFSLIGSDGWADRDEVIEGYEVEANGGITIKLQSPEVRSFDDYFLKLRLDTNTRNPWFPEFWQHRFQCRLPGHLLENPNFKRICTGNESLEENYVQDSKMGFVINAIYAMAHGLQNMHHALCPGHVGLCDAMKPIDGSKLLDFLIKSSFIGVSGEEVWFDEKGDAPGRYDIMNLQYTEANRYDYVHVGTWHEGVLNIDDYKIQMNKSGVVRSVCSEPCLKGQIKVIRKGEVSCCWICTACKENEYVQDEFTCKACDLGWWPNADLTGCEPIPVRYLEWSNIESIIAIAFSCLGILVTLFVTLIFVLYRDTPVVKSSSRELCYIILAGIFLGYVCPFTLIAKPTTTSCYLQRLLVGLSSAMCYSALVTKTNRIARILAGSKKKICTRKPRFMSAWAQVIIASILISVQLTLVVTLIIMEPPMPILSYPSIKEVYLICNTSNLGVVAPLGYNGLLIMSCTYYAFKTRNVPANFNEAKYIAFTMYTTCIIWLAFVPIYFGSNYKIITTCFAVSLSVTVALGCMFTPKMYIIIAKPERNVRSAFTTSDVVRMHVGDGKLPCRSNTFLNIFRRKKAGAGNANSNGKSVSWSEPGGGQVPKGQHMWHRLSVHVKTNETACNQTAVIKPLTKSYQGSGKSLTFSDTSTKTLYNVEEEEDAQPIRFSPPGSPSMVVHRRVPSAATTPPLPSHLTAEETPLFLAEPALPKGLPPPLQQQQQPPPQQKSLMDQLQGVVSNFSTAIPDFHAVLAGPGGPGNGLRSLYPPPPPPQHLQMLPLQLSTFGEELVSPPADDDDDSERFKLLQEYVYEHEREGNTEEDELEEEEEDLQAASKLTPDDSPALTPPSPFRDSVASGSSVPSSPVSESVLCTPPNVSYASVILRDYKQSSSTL

In series [3] the test system is Liver microsome. As to the kind of experiment: Stability in human liver microsomes. It is filed as ADME.
For series [4], the system named is Liver microsome. In words: Stability in rat liver microsomes. It is filed as ADME.
The subject of series [5] is Plasma. As to the kind of experiment: Stability in rat plasma. It counts as ADME, cell-free.
The test system of series [6] is Plasma. In words: Stability in human plasma. It counts as ADME, cell-free.
For series [7], the target named is Cytochrome P450 2D6 (Homo sapiens, UniProt P10635). As to the kind of experiment: Inhibition of CYP2D6 (unknown origin). It is filed as ADME.
Chain of Cytochrome P450 2D6 (P10635 whole entry): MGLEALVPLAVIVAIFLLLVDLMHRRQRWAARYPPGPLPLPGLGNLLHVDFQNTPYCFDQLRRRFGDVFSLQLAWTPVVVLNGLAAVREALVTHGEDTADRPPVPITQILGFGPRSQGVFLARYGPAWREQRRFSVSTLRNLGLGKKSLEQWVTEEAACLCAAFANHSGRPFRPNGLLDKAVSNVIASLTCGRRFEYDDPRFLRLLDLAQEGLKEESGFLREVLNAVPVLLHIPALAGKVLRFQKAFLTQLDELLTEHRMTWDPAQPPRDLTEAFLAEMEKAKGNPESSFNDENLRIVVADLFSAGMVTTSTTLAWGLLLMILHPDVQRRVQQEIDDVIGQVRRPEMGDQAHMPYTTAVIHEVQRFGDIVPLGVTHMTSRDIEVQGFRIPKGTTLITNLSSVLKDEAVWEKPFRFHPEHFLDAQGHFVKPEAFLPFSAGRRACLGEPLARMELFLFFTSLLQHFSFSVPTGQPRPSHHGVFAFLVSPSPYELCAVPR
Series [8] deals with Cytochrome P450 2C9 (Homo sapiens, UniProt P11712). As to the kind of experiment: Inhibition of CYP2C9 (unknown origin). It is filed as ADME.
Chain of Cytochrome P450 2C9 (P11712 whole entry): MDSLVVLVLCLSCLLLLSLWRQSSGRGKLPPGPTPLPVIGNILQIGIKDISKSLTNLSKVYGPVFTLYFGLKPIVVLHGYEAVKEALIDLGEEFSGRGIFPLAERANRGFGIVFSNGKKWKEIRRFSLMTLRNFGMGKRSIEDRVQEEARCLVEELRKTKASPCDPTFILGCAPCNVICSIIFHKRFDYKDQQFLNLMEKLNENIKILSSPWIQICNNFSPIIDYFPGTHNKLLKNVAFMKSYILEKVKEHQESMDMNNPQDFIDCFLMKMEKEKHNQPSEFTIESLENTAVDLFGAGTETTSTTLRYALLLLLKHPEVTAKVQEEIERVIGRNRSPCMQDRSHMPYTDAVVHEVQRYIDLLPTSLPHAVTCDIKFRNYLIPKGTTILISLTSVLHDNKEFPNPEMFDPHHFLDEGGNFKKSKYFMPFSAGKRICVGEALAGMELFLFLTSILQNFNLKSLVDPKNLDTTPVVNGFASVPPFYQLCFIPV
Series [9] is described as follows: Intrinsic clearance in rat. Conditions: in vivo; call rule not given here. It is filed as ADME, organism-based.
For series [10], the target named is Cytochrome P450 3A4 (Homo sapiens, UniProt P08684). In words: Inhibition of […] (unknown origin). It is filed as ADME.
Chain of Cytochrome P450 3A4 (P08684 whole entry): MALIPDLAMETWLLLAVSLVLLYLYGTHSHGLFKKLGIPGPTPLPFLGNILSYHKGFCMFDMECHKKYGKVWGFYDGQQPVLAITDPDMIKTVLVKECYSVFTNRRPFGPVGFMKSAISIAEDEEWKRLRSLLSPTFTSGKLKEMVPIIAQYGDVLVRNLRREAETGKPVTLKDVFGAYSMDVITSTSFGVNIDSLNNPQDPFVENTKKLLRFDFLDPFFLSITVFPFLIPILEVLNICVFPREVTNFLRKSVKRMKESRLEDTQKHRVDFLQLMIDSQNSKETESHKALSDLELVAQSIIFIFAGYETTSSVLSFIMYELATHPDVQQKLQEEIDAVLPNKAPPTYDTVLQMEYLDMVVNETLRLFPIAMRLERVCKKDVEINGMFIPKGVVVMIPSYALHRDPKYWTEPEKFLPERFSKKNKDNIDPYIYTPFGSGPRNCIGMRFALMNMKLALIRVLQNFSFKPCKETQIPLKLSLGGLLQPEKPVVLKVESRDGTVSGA
Series [11] has as its target T2, Cytochrome P450 1A2 (Homo sapiens, UniProt P05177).
T2 sequence (P05177 whole entry): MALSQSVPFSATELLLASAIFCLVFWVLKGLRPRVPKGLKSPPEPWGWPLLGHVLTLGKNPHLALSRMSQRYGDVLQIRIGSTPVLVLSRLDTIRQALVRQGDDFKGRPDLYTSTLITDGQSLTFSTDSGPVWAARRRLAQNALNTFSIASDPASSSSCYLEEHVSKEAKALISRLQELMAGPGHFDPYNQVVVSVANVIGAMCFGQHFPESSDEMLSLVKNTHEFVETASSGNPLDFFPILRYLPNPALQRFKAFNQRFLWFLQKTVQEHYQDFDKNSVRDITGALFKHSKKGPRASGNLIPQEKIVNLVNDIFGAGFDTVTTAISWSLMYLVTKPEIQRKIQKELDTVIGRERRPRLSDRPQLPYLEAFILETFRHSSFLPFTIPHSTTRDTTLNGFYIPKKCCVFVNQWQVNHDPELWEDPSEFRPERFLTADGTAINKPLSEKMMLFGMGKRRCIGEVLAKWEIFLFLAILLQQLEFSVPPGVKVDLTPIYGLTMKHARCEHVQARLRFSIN
As to the kind of experiment: Inhibition of CYP1A2 (unknown origin). It counts as ADME.

A short description of series [12]: Intrinsic clearance in human. It is filed as ADME, organism-based. Particulars: in vivo.
The nature of series [13]: Protein binding in rat brain. It counts as ADME, tissue-based. Particulars: read-out: PB.
The species named for series [14] is Rattus norvegicus. In words: Half life in rat. It is filed as ADME, organism-based. Conditions: in vivo.
Series [15] in a line: Ratio of drug level in brain to plasma in rat. It counts as ADME.
Series [16] is described as follows: Fraction unbound in human plasma. It counts as ADME, cell-free.
The test system of series [17] is Brain. In words: Drug uptake in rat brain. It counts as ADME, tissue-based. Particulars: in vivo.
The nature of series [18]: Mean residence time in rat. It is filed as ADME, organism-based. Particulars: in vivo.
Series [19] is filed under the species Rattus norvegicus. In words: Volume of distribution in rat. It counts as ADME, organism-based. Conditions: in vivo.
Series [20] deals with Plasma. In words: Drug uptake in rat plasma. It is filed as ADME.
Series [21] has as its target Metabotropic glutamate receptor 4 (Homo sapiens, UniProt Q14833). In words: Positive allosteric modulatory activity at human mGlu4 receptor expressed in wild type T-Rex293 cells assessed as increase in glutamate-induced calcium mobilization pre-incubated for 2.5 mins before glutamate stimulation for 1 min. It is filed as functional, cell-based.
A short description of series [22]: Plasma protein binding in human. It counts as ADME, cell-free.

Structures are written as SMILES.

Chain of Metabotropic glutamate receptor 4 (Q14833 whole entry): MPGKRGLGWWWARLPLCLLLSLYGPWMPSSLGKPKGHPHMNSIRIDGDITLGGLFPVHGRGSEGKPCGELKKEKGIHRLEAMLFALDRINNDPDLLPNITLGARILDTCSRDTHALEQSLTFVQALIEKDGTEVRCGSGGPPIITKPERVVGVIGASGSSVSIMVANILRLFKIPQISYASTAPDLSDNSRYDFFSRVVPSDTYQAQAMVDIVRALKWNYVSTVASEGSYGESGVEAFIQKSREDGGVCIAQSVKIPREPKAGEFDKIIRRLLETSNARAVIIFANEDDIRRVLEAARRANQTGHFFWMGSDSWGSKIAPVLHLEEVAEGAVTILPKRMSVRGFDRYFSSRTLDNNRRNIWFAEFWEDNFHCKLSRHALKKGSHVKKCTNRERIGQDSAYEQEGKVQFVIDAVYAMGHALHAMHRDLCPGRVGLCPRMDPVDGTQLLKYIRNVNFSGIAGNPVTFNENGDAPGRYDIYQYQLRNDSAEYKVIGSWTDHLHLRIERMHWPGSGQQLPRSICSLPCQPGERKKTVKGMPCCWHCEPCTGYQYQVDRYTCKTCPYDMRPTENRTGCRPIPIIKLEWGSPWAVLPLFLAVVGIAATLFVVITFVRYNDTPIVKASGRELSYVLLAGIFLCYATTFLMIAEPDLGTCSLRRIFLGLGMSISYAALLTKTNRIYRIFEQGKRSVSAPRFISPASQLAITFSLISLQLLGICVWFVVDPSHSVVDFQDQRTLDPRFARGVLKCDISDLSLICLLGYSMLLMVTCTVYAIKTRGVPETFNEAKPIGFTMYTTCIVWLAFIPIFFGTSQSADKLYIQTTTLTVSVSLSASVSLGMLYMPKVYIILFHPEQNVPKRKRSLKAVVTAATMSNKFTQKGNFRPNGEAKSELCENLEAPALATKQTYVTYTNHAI

For `Cc1ccoc1C(=O)Nc1ccc(N2Cc3ccccc3C2=O)c(Cl)c1`, the %max in series [1] was determined as 91%. In addition, in series [2] (read-out: EC50), the EC50 is 3.72 µM. Besides, the Stability entry in [3] and in [4] was “Stable” in each case.
Consider `Cc1ccoc1C(=O)Nc1ccc(N2C(=O)Cc3ccccc3C2=O)c(Cl)c1`, for which the Stability result in series [5] and in [6] was “Unstable” in each case. In [1], the %max was found to be 105%. For the same compound, the “inhibition (INH)” value in series [7] (human), in series [8] (human), in series [10] (human) and in series [11] (human) was “Not Active” in each case. Further, the EC50 in series [2] (read-out: EC50) was 0.242 µM; in series [2] (read-out: pEC50 (converted)) it was 0.224 µM. In addition, the CLhep predicted was 54 mL/min/kg in series [9] and 13.5 mL/min/kg in series [12].
The IC50 is the point on the concentration scale where inhibition reaches its midpoint. High values mean weaker potency, low ones greater potency. As usually defined, the MRT is the average time that molecules of a dose stay in the body. Usually Vd stands for the apparent volume that relates the amount in the body to the concentration in plasma or blood. On to `Cc1ccoc1C(=O)Nc1ccc(N2Cc3c(Cl)cccc3C2=O)c(Cl)c1`, for which the fraction unbound in series [13] and in series [16] was below 0.01 each time. Further, in series [1], the %max was found to be 88%. For the same compound, the IC50 in series [7], in series [8], in series [10] and in [11] was above 30 µM in each case. Besides, the EC50 was 0.211 µM in series [2] (read-out: EC50) and above 10 µM in [21]. In [14], this compound had a t1/2 of 1.55 h. For the same compound, the BPR in series [15] was 1.36. In series [17], this compound came in with a Druguptake/dose of 269 nM. This compound gave an MRT in series [18] of 5.03 h. The same compound showed a Vd in [19] of 3.36 L/kg. Further, the Stability result in [3] and in series [4] was “Stable” throughout. In series [20], the Cp/dose amounted to 193 nM. The same compound yielded a PPB in series [22] above 99%.

(Values after ChEMBL document CHEMBL3785002, “Lead optimization of the VU0486321 series of mGlu1 PAMs. Part 3. Engineering plasma stability by discovery and optimization of isoindolinone analogs” (Bioorg Med Chem Lett, 2016).)
